According to publication PMC5010146 (European journal of medicinal chemistry, 2016):

What was measured:
[1] = biological target: T1, 15-LOX-1 (Homo sapiens, UniProt P16050); test: 15-LOX-1 enzyme inhibition, UV absorbance; type: biochemical
T1 sequence (P16050 1-662): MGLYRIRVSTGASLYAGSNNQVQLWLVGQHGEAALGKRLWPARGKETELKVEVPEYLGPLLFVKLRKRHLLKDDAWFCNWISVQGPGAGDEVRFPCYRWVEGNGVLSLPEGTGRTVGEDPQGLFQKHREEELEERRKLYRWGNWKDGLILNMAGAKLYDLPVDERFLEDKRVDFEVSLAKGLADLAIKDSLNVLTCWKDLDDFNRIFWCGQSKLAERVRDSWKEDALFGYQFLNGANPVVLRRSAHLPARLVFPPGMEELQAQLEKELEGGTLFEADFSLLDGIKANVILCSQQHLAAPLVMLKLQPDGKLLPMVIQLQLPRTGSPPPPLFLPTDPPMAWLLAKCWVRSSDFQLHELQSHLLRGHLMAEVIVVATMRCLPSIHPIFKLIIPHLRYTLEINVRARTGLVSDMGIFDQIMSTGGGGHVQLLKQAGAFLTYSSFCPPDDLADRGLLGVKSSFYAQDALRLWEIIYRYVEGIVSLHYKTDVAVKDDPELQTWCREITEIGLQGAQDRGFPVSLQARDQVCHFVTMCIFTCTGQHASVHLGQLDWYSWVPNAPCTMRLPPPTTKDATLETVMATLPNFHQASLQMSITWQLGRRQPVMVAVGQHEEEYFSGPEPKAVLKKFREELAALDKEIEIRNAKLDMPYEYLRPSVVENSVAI

[2] = system: HT-22 cells; test: Glutamate-induced lipid peroxidation, BODIPY staining, FACS; type: cell-based; details: 1 μM, 16 h after initiation of glutamate challenge
Summary of the method: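 HT-22 cells were seeded at 5x10^4 per well, left overnight, then exposed to 4 mM glutamate with or without test compound (10 µM) or 1 µM reference inhibitor for 6–7 h or 14–16 h. Staining used BODIPY 581/591 C11 (2 µM final, 1 h, 37°C). The red-to-green fluorescence shift was read by FACS at 488 nm excitation. At least three independent experiments, triplicates.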

[3] = system: HT-22 cells; test: Glutamate-induced cell death, xCELLigence impedance and MTT; type: cell-based
[4] = system: 15-LOX-1; details: mouse, transient cerebral ischemia; cited from earlier work
[5] = biological target: T2, human 15-lipoxygenase-1 (15-LOX-1) (Homo sapiens, UniProt P16050); test: Michaelis-Menten enzyme kinetics analysis of 15-LOX-1 inhibition; type: biochemical; details: Lineweaver-Burk: Km increases, Vmax constant
T2 sequence (P16050 1-662): T1 sequence (P16050 1-662)

CCCCNC(=O)c1cc(-c2ccc(Br)cc2)sc1N [Compound 3m, 2-amino-5-(4-bromophenyl)-N-butylthiophene-3-carboxamide]
inhibitory potency in words [1]: inactive

CCCCNC(=O)c1cc(-c2ccc(Cl)cc2)sc1N [Compound 3l, 2-amino-N-butyl-5-(4-chlorophenyl)thiophene-3-carboxamide]
inhibitory potency in words [1]: inactive

c1ccc2c(c1)SCc1c-2[nH]c2ccccc12 [PD-146176]
effect on boost of lipid peroxides [2]: significantly attenuated | protection against glutamate toxicity compared with ThioLox ([3]; 1 μM): Comparable results | effect on infarct size [4]: significantly reduced the infarct size

CCCCNC(=O)c1cc(-c2ccccc2)sc1N [Compound A9, 2-amino-N-butyl-5-phenylthiophene-3-carboxamide]
mechanism of 15-LOX-1 inhibition [5]: competitive inhibition | time of addition after glutamate challenge at which cells were still protected ([3]; post-treatment 5 and 10 μM, added 2-8 h after glutamate): up to 8 h

CCCCNC(=O)c1cc(Cc2ccccc2)sc1N [Compound 3n, 2-amino-5-benzyl-N-butylthiophene-3-carboxamide]
inhibitory potency in words [1]: inactive
